# Source: ChEMBL document CHEMBL4359813, “Synthesis and antimycobacterial activity of imidazo[1,2-b][1,2,4,5]tetrazines” (2019)
# Active and inactive are the calls of the source. The calls are words filed in the database; no cut-off is given here.
# Experiments:
# [1] = system: Mycolicibacterium smegmatis; assay: Antimycobacterial activity against Mycobacterium smegmatis atR14 assessed as decrease in drug resistance development at 100 ug/disc after 2 to 3 days by paper disc method; type: functional, organism-based
# Summary of the method: (§1)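 Mutant M. smegmatis strains were grown in Middlebrook 7H9/OADC/Tween/glycerol to OD600 1.2. Cultures were diluted 1:9:10 (culture:water:M290) and overlaid on M290 agar. Commercial or impregnated paper discs were applied and plates incubated 2–3 days at 37 °C. Inhibition halos were measured to 1 mm, run in triplicate, mean ± SD.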
# [2] = system: Mycolicibacterium smegmatis; assay: Antimycobacterial activity against Mycobacterium smegmatis atR8 assessed as decrease in drug resistance development at 100 ug/disc after 2 to 3 days by paper disc method; type: functional, organism-based
# Summary of the method: (§2)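 Drug-resistant M. smegmatis mc2 155 mutants, isolated on M290 agar with 3.5-4× MIC of compound and resistance re-confirmed, grown in Middlebrook 7H9 (OADC, 0.1% Tween-80, 0.4% glycerol) to OD600 1.2. Diluted 1:9:10 culture:water:M290 and poured as top layer on M290 agar. Impregnated paper discs applied; 37 °C for 2–3 days. Halos measured to nearest 1 mm; triplicates, mean ± SD versus control strain.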
# [3] = system: Mycolicibacterium smegmatis; assay: Antimycobacterial activity against Mycobacterium smegmatis atR37 assessed as decrease in drug resistance development at 100 ug/disc after 2 to 3 days by paper disc method; type: functional, organism-based; summary of the method: as §2
# [4] = system: Mycolicibacterium smegmatis; assay: Antimycobacterial activity against Mycobacterium smegmatis atR40 assessed as decrease in drug resistance development at 100 ug/disc after 2 to 3 days by paper disc method; type: functional, organism-based; summary of the method: as §2
# [5] = system: Mycolicibacterium smegmatis; assay: Antimycobacterial activity against Mycobacterium smegmatis atR11 assessed as decrease in drug resistance development at 100 ug/disc after 2 to 3 days by paper disc method; type: functional, organism-based; summary of the method: as §1
# [6] = system: Mycolicibacterium smegmatis; assay: Antimycobacterial activity against Mycobacterium smegmatis atR10 assessed as decrease in drug resistance development at 100 ug/disc after 2 to 3 days by paper disc method; type: functional, organism-based; summary of the method: as §1
# [7] = system: Mycolicibacterium smegmatis; assay: Antimycobacterial activity against Mycobacterium smegmatis atR2 assessed as decrease in drug resistance development at 100 ug/disc after 2 to 3 days by paper disc method; type: functional, organism-based; summary of the method: as §1
# [8] = system: Mycolicibacterium smegmatis; assay: Antimycobacterial activity against Mycobacterium smegmatis atR1 assessed as decrease in drug resistance development at 100 ug/disc after 2 to 3 days by paper disc method; type: functional, organism-based; summary of the method: as §1
# [9] = system: Mycolicibacterium smegmatis MC2 155; assay: Inhibition of STPK in Mycobacterium smegmatis MC2 155 expressing aminoglycoside phophotransferase-8 assessed as growth inhibition at 25 nmol/disk after 18 hrs in presence of kanamycin by paper disk method
# [10] = system: Mycolicibacterium smegmatis; assay: Antimycobacterial activity against Mycobacterium smegmatis atR2 assessed as decrease in drug resistance development at 5 ug/disc after 2 to 3 days by paper disc method; type: functional, organism-based; summary of the method: as §1
# [11] = system: Mycolicibacterium smegmatis; assay: Antimycobacterial activity against Mycobacterium smegmatis atR10 assessed as decrease in drug resistance development at 5 ug/disc after 2 to 3 days by paper disc method; type: functional, organism-based; summary of the method: as §1
# [12] = system: Mycolicibacterium smegmatis; assay: Antimycobacterial activity against Mycobacterium smegmatis atR11 assessed as decrease in drug resistance development at 5 ug/disc after 2 to 3 days by paper disc method; type: functional, organism-based; summary of the method: as §1
# [13] = system: Mycolicibacterium smegmatis; assay: Antimycobacterial activity against Mycobacterium smegmatis atR19 assessed as decrease in drug resistance development at 5 ug/disc after 2 to 3 days by paper disc method; type: functional, organism-based; summary of the method: as §1
# [14] = system: Mycolicibacterium smegmatis; assay: Antimycobacterial activity against Mycobacterium smegmatis atR33 assessed as decrease in drug resistance development at 5 ug/disc after 2 to 3 days by paper disc method; type: functional, organism-based; summary of the method: as §2
# [15] = system: Mycolicibacterium smegmatis; assay: Antimycobacterial activity against Mycobacterium smegmatis atR14 assessed as decrease in drug resistance development at 5 ug/disc after 2 to 3 days by paper disc method; type: functional, organism-based; summary of the method: as §1
# [16] = system: Mycolicibacterium smegmatis; assay: Antimycobacterial activity against Mycobacterium smegmatis atR40 assessed as decrease in drug resistance development at 5 ug/disc after 2 to 3 days by paper disc method; type: functional, organism-based; summary of the method: as §2
# [17] = system: Mycolicibacterium smegmatis; assay: Antimycobacterial activity against Mycobacterium smegmatis atR1 assessed as decrease in drug resistance development at 5 ug/disc after 2 to 3 days by paper disc method; type: functional, organism-based; summary of the method: as §1
# [18] = system: Mycolicibacterium smegmatis MC2 155; assay: Inhibition of STPK in Mycobacterium smegmatis MC2 155 expressing aminoglycoside phophotransferase-8 assessed as growth inhibition at 350 microg/disk after 18 hrs by paper disk method
# [19] = system: Mycolicibacterium smegmatis; assay: Antimycobacterial activity against Mycobacterium smegmatis atR37 assessed as decrease in drug resistance development at 5 ug/disc after 2 to 3 days by paper disc method; type: functional, organism-based; summary of the method: as §2
# [20] = system: Mycolicibacterium smegmatis; assay: Antimycobacterial activity against Mycobacterium smegmatis atR8 assessed as decrease in drug resistance development at 5 ug/disc after 2 to 3 days by paper disc method; type: functional, organism-based; summary of the method: as §2
# [21] = system: Mycolicibacterium smegmatis; assay: Antimycobacterial activity against Mycobacterium smegmatis atR17 assessed as decrease in drug resistance development at 5 ug/disc after 2 to 3 days by paper disc method; type: functional, organism-based; summary of the method: as §1
smiles,measurement,setting,value
CO[C@H]1/C=C/O[C@@]2(C)Oc3c(C)c(O)c4c(O)c(c(/C=N/N5CCN(C)CC5)c(O)c4c3C2=O)NC(=O)/C(C)=C\C=C\[C@H](C)[C@H](O)[C@@H](C)[C@@H](O)[C@@H](C)[C@H](OC(C)=O)[C@@H]1C,Activity,[1],inactive
same,Activity,[2],inactive
same,Activity,[3],Active
same,Activity,[4],Active
same,Activity,[5],inactive
same,Activity,[6],inactive
same,Activity,[7],inactive
same,Activity,[8],inactive
CC(C)Sc1cnc2nnc(-n3ccnc3)nn12,inhibition zone (IZ),[9],13.8 mm
NC[C@H]1O[C@H](O[C@H]2[C@H](O)[C@@H](O[C@H]3O[C@H](CO)[C@@H](O)[C@H](N)[C@H]3O)[C@H](N)C[C@@H]2N)[C@H](O)[C@@H](O)[C@@H]1O,Activity,[10],Active
same,Activity,[11],Active
same,Activity,[12],Active
same,Activity,[13],Active
same,Activity,[14],Active
same,Activity,[15],Active
same,Activity,[16],Active
same,Activity,[17],Active
same,inhibition zone (IZ),[18],9.3 mm
same,Activity,[19],Active
same,Activity,[20],Active
same,Activity,[21],Active
